One block for each compound: values may come before it. The source made the active and inactive calls. The rule behind the calls is not given here.
Legend:
[1] = (§1) Displacement of [125I]-Sar1,Ile8-angiotensin 2 from AT1 receptor in Sprague-Dawley rat vascular smooth muscle cells after 150 mins by gamma counting analysis
How it was run: (§2)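 Competition radioligand binding to the AT1 receptor was run on vascular smooth muscle cells with [125I]-AII as the labelled ligand. Affinity is reported as IC50 and Ki, given as ± SEM.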

Rattus norvegicus [2] = species: Rattus norvegicus; assay: as §1; how it was run: as §2
Rattus norvegicus [3] = assay: Antihypertensive activity in SHR rat assessed as reduction in mean blood pressure at 5 mg/kg, po measured upto 24 hrs post dosing; assay type: functional, organism-based
How it was run: (§3)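 Spontaneously hypertensive rats received test agents orally at 5 or 10 mg/kg, with losartan and telmisartan at 10 mg/kg as references. Mean blood pressure was tracked for over 24 h after dosing and compared with a negative control group. Significance versus control was set at p<0.05 and p<0.01.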

Rattus norvegicus [4] = assay: Antihypertensive activity in SHR rat assessed as reduction in mean blood pressure at 10 mg/kg, po measured upto 24 hrs post dosing; assay type: functional; how it was run: as §3
Rattus norvegicus [5] = assay: Antihypertensive activity in po dosed SHR rat assessed as reduction in mean blood pressure measured upto 24 hrs post dosing; assay type: functional, organism-based
How it was run: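 In spontaneously hypertensive rats, test compounds were given orally at 5 and 10 mg/kg, with losartan and telmisartan references at 10 mg/kg. Mean blood pressure was followed over time to beyond 24 h post-dose and compared with a negative control group. Significance was set at p<0.05 and p<0.01.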

Rattus norvegicus [6] = assay: Antihypertensive activity in SHR rat assessed as reduction in mean blood pressure at 10 mg/kg, po measured after 6 hrs post dosing; assay type: functional; how it was run: as §3
[7] = Acute toxicity in ICR mouse assessed as mortality at 307.20 mg/kg, ig administered daily for 2 weeks measured during compound dosing; assay type: organism-based; conditions: in vivo, po, 307.2 mg/kg
How it was run: (§4)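 Mice were given single-compound dose groups of 307.20, 384.00, 480.00, 600.00, 750.00 and 937 mg/kg. Body weight of survivors was checked after 2 weeks. Mortality (%) was scored per dose group, and LD50 with 95% confidence interval was derived from log(dose) versus mortality.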

[8] = Acute toxicity in ICR mouse assessed as mortality at 384 mg/kg, ig administered daily for 2 weeks measured during compound dosing; assay type: organism-based; conditions: in vivo, po; how it was run: as §4
[9] = Acute toxicity in ICR mouse assessed as mortality at 480 mg/kg, ig administered daily for 2 weeks measured during compound dosing; assay type: organism-based; conditions: in vivo, po; how it was run: as §4
[10] = Acute toxicity in ICR mouse assessed as mortality at 600 mg/kg, ig administered daily for 2 weeks measured during compound dosing; assay type: organism-based; conditions: in vivo, po; how it was run: as §4
[11] = Acute toxicity in ICR mouse assessed as mortality at 750 mg/kg, ig administered daily for 2 weeks measured during compound dosing; assay type: organism-based; conditions: in vivo, po; how it was run: as §4
[12] = Acute toxicity in ICR mouse assessed as mortality at 937 mg/kg, ig administered daily for 2 weeks measured during compound dosing; assay type: organism-based; conditions: in vivo, po; how it was run: as §4
[13] = Acute toxicity in intragastrically dosed ICR mouse assessed as mortality administered daily for 2 weeks measured during compound dosing; assay type: organism-based; conditions: in vivo, po; how it was run: as §4
Mus musculus [14] = assay: Acute toxicity in ICR mouse assessed as skin changes at 307.20 mg/kg, ig administered daily for 2 weeks measured during compound dosing; assay type: organism-based; conditions: in vivo, po, 307.2 mg/kg, 336 h; how it was run: as §4
Mus musculus [15] = assay: Acute toxicity in ICR mouse assessed as skin changes at 384 mg/kg, ig administered daily for 2 weeks measured during compound dosing; assay type: organism-based; conditions: in vivo, po, 336 h; how it was run: as §4
Mus musculus [16] = assay: Acute toxicity in ICR mouse assessed as mobility at 307.20 mg/kg, ig administered daily for 2 weeks measured during compound dosing; assay type: organism-based; conditions: in vivo, po, 307.2 mg/kg, 336 h; how it was run: as §4
Mus musculus [17] = assay: Acute toxicity in ICR mouse assessed as mobility at 384 mg/kg, ig administered daily for 2 weeks measured during compound dosing; assay type: organism-based; conditions: in vivo, po, 336 h; how it was run: as §4
Mus musculus [18] = assay: Acute toxicity in ICR mouse assessed as aggressiveness at 307.20 mg/kg, ig administered daily for 2 weeks measured during compound dosing; assay type: organism-based; conditions: in vivo, po, 307.2 mg/kg, 336 h; how it was run: as §4
Mus musculus [19] = assay: Acute toxicity in ICR mouse assessed as aggressiveness at 384 mg/kg, ig administered daily for 2 weeks measured during compound dosing; assay type: organism-based; conditions: in vivo, po, 336 h; how it was run: as §4
Mus musculus [20] = assay: Acute toxicity in ICR mouse assessed as respiratory movements at 307.20 mg/kg, ig administered daily for 2 weeks measured during compound dosing; assay type: organism-based; conditions: in vivo, po, 307.2 mg/kg, 336 h; how it was run: as §4
Mus musculus [21] = assay: Acute toxicity in ICR mouse assessed as respiratory movements at 384 mg/kg, ig administered daily for 2 weeks measured during compound dosing; assay type: organism-based; conditions: in vivo, po, 336 h; how it was run: as §4
Mus musculus [22] = assay: Acute toxicity in ICR mouse assessed as change in body weight at 307.20 to 937 mg/kg, ig administered daily for 2 weeks during compound dosing; assay type: organism-based; conditions: in vivo, po, 336 h; how it was run: as §4
Mus musculus [23] = assay: Acute toxicity in ICR mouse assessed as obvious untoward reaction at 307.20 to 937, ig administered daily for 2 weeks during compound dosing; assay type: organism-based; conditions: in vivo, po, 336 h; how it was run: as §4
Mus musculus [24] = assay: Acute toxicity in ICR mouse assessed as pathological changes in organs and tissues at 307.20 to 937, ig administered daily for 2 weeks measured on fifteenth day; assay type: organism-based; conditions: in vivo, po, 336 h
Mus musculus [25] = assay: Acute toxicity in ICR mouse assessed as hyperthyroidism at 480 to 937 mg/kg, ig administered daily for 2 weeks measured after 6 hrs post last dose; conditions: in vivo, po

IC50 [1]: 4.7 nM
Activity (Rattus norvegicus [2]): Dose-dependent effect
Compound: CCCc1nc2c(C)cc(-c3ccccn3)cc2n1Cc1cccc2c1ccn2-c1ccccc1C(=O)O
Ki [1]: 3.4 nM
Activity (Rattus norvegicus [3]): Active
Activity (Rattus norvegicus [4]): Active

IC50 [1]: 0.92 nM
Activity (Rattus norvegicus [2]): Dose-dependent effect
Compound: CCCCCc1nc2c(C)cc(-c3nc4ccccc4n3C)cc2n1Cc1ccc2c(ccn2-c2ccccc2C(=O)O)c1
Ki [1]: 0.67 nM
Activity (Rattus norvegicus [4]): 53 mmHg

IC50 [1]: 8.25 nM
Activity (Rattus norvegicus [2]): Dose-dependent effect
Compound: Cc1cc(-c2nc3ccccc3n2C)cc2c1nc(C)n2Cc1ccc2c(ccn2-c2ccccc2C(=O)O)c1
Ki [1]: 5.13 nM
Activity (Rattus norvegicus [4]): 44 mmHg

IC50 [1]: 2.23 nM
Activity (Rattus norvegicus [2]): Dose-dependent effect
Compound: CCCCc1nc2c(C)cc(-c3nc4ccccc4n3C)cc2n1Cc1ccc2c(ccn2-c2ccccc2C(=O)O)c1
Ki [1]: 1.39 nM
Activity (Rattus norvegicus [3]): Active
Activity (Rattus norvegicus [4]): Active

IC50 [1]: 13.1 nM
Activity (Rattus norvegicus [2]): Dose-dependent effect
Compound: CCc1nc2c(C)cc(-c3nc4ccccc4n3C)cc2n1Cc1ccc2c(ccn2-c2ccccc2C(=O)O)c1
Ki [1]: 8.16 nM
Activity (Rattus norvegicus [3]): inactive
Activity (Rattus norvegicus [4]): inactive

IC50 [1]: 5.61 nM
Activity (Rattus norvegicus [2]): Dose-dependent effect
Compound: CCCCc1nc2c(C)cc(-c3ccccn3)cc2n1Cc1ccc2c(ccn2-c2ccccc2C(=O)O)c1
Ki [1]: 4.06 nM
Activity (Rattus norvegicus [3]): inactive
Activity (Rattus norvegicus [4]): inactive

IC50 [1]: 3.76 nM
Activity (Rattus norvegicus [2]): Dose-dependent effect
Compound: CCCc1nc2c(C)cc(-c3nc4ccccc4n3C)cc2n1Cc1ccc2c(ccn2-c2ccccc2C(=O)O)c1
Ki [1]: 2.35 nM
Activity (Rattus norvegicus [3]): Active
Activity (Rattus norvegicus [4]): Active

IC50 [1]: 3.39 nM
Activity (Rattus norvegicus [2]): Dose-dependent effect
Compound: CCCc1nc2c(C)cc(-c3nc4ccccc4n3C)cc2n1Cc1cccc2c1ccn2-c1ccccc1-c1nnn[nH]1
Ki [1]: 2.12 nM
Activity (Rattus norvegicus [3]): Active
Activity (Rattus norvegicus [4]): Active

Compound: CCCc1nc2c(C)cc(-c3nc4ccccc4n3C)cc2n1Cc1cccc2c1ccn2-c1ccccc1C(=O)O
IC50 [1]: 0.36 nM
Ki [1]: 0.23 nM
Activity (Rattus norvegicus [2]): Dose-dependent effect
Activity (Rattus norvegicus [3]): Active
Activity (Rattus norvegicus [4]): Active
Activity (Rattus norvegicus [5]): Dose-dependent effect
Activity (Rattus norvegicus [6]): 64 mmHg
mortality at 336 h [7]: 0%
mortality at 336 h [8]: 10%
mortality at 336 h [9]: 50%
mortality at 336 h [10]: 60%
mortality at 336 h [11]: 90%
mortality at 336 h [12]: 100%
LD50 at 336 h [13]: 526 mg/kg
Activity (Mus musculus [14]): Non-toxic
Activity (Mus musculus [15]): Non-toxic
Activity (Mus musculus [16]): Non-toxic
Activity (Mus musculus [17]): Non-toxic
Activity (Mus musculus [18]): Non-toxic
Activity (Mus musculus [19]): Non-toxic
Activity (Mus musculus [20]): Non-toxic
Activity (Mus musculus [21]): Non-toxic
Activity (Mus musculus [22]): Non-toxic
Activity (Mus musculus [23]): Non-toxic
Activity (Mus musculus [24]): Non-toxic
Activity (Mus musculus [25]): Toxic

IC50 [1]: 3.55 nM
Activity (Rattus norvegicus [2]): Dose-dependent effect
Compound: CCc1nc2c(C)cc(-c3ccccn3)cc2n1Cc1cccc2c1ccn2-c1ccccc1C(=O)O
Ki [1]: 2.57 nM
Activity (Rattus norvegicus [3]): Active
Activity (Rattus norvegicus [4]): Active

IC50 [1]: 3.27 nM
Activity (Rattus norvegicus [2]): Dose-dependent effect
Compound: CCCc1nc2c(C)cc(-c3ccccn3)cc2n1Cc1ccc2c(ccn2-c2ccccc2C(=O)O)c1
Ki [1]: 2.37 nM
Activity (Rattus norvegicus [4]): 43 mmHg

IC50 [1]: 7.46 nM
Activity (Rattus norvegicus [2]): Dose-dependent effect
Compound: Cc1cc(-c2nc3ccccc3n2C)cc2c1nc(C)n2Cc1cccc2c1ccn2-c1ccccc1C(=O)O
Ki [1]: 4.66 nM
Activity (Rattus norvegicus [3]): inactive
Activity (Rattus norvegicus [4]): inactive

IC50 [1]: 5.63 nM
Activity (Rattus norvegicus [2]): Dose-dependent effect
Compound: CCCCc1nc2c(C)cc(-c3ccccn3)cc2n1Cc1cccc2c1ccn2-c1ccccc1C(=O)O
Ki [1]: 4.08 nM
Activity (Rattus norvegicus [3]): Active
Activity (Rattus norvegicus [4]): Active

IC50 [1]: 1.83 nM
Activity (Rattus norvegicus [2]): Dose-dependent effect
Compound: CCc1nc2c(C)cc(-c3nc4ccccc4n3C)cc2n1Cc1cccc2c1ccn2-c1ccccc1C(=O)O
Ki [1]: 1.14 nM
Activity (Rattus norvegicus [3]): Active
Activity (Rattus norvegicus [4]): Active

IC50 [1]: 2.61 nM
Activity (Rattus norvegicus [2]): Dose-dependent effect
Compound: CCCCc1nc2c(C)cc(-c3nc4ccccc4n3C)cc2n1Cc1cccc2c1ccn2-c1ccccc1C(=O)O
Ki [1]: 1.63 nM
Activity (Rattus norvegicus [3]): inactive
Activity (Rattus norvegicus [4]): inactive

IC50 [1]: 3.8 nM
Activity (Rattus norvegicus [2]): Dose-dependent effect
Compound: CCCc1nc2c(C)cc(-c3nc4ccccc4n3C)cc2n1Cc1ccc(-c2ccccc2C(=O)O)cc1 [TELMISARTAN]
Ki [1]: 2.75 nM
Activity (Rattus norvegicus [4]): Active

IC50 [1]: 11.3 nM
Activity (Rattus norvegicus [2]): Dose-dependent effect
Compound: CCCCCc1nc2c(C)cc(-c3nc4ccccc4n3C)cc2n1Cc1cccc2c1ccn2-c1ccccc1C(=O)O
Ki [1]: 7.06 nM
Activity (Rattus norvegicus [3]): inactive
Activity (Rattus norvegicus [4]): inactive

IC50 [1]: 1.17 nM
Activity (Rattus norvegicus [2]): Dose-dependent effect
Compound: CCc1nc2c(C)cc(-c3ccccn3)cc2n1Cc1ccc2c(ccn2-c2ccccc2C(=O)O)c1
Ki [1]: 0.84 nM
Activity (Rattus norvegicus [4]): 42 mmHg

IC50 [1]: 20.1 nM
Activity (Rattus norvegicus [2]): Dose-dependent effect
Compound: CCCCc1nc(Cl)c(CO)n1Cc1ccc(-c2ccccc2-c2nnn[nH]2)cc1 [LOSARTAN]
Ki [1]: 13.1 nM
Activity (Rattus norvegicus [4]): 43 mmHg
